Reference: ChEMBL document CHEMBL1955778, “Design and synthesis of novel 7-aminoquinazoline derivatives: antitumor and anticonvulsant activities” (Bioorg Med Chem Lett, 2012)

Legend:
SK-OV-3 = test: Growth inhibition of human SKOV3 cells at 10 uM relative to control; format: functional; conditions: read-out: GI
Method in brief: (§1)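 Each cell line in a 60-line human tumour panel exposed to one 10 μM concentration. Growth inhibition percentage computed as 100 minus the percentage activity relative to control.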

OVCAR-4 = test: Growth inhibition of human OVCAR4 cells at 10 uM relative to control; format: functional; conditions: read-out: GI; method in brief: as §1
OVCAR-3 = test: Growth inhibition of human OVCAR3 cells at 10 uM relative to control; format: functional; conditions: read-out: GI; method in brief: as §1
UACC-62 = test: Growth inhibition of human UACC62 cells at 10 uM relative to control; format: functional; conditions: read-out: GI
Method in brief: (§2)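 Single-dose screen across the 60-cell-line human tumor panel at 10 μM. Growth inhibition is reported as a percentage, taken as 100 minus the % growth relative to untreated control.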

SK-MEL-5 = test: Growth inhibition of human SK-MEL-5 cells at 10 uM relative to control; format: functional; conditions: read-out: GI; method in brief: as §1
MDA-MB-435 = test: Growth inhibition of human MDA-MB-435 cells at 10 uM relative to control; format: functional; conditions: read-out: GI; method in brief: as §1
SNB-75 = test: Growth inhibition of human SNB75 cells at 10 uM relative to control; format: functional; conditions: read-out: GI; method in brief: as §2
SF-539 = test: Growth inhibition of human SF539 cells at 10 uM relative to control; format: functional; conditions: read-out: GI; method in brief: as §1
A549 = test: Growth inhibition of human A549 cells at 10 uM relative to control; format: functional; conditions: read-out: GI; method in brief: as §1
EKVX = test: Growth inhibition of human EKVX cells at 10 uM relative to control; format: functional; conditions: read-out: GI; method in brief: as §1
RPMI-8226 = test: Growth inhibition of human RPMI8226 cells at 10 uM relative to control; format: functional; conditions: read-out: GI; method in brief: as §1
MOLT-4 = test: Growth inhibition of human MOLT4 cells at 10 uM relative to control; format: functional; conditions: read-out: GI; method in brief: as §1
K562 = test: Growth inhibition of human K562 cells at 10 uM relative to control; format: functional; conditions: read-out: GI; method in brief: as §1
CCRF-CEM = test: Growth inhibition of human CCRF-CEM cells at 10 uM relative to control; format: functional; conditions: read-out: GI; method in brief: as §1
HL-60(TB) = test: Growth inhibition of human HL-60(TB) cells at 10 uM relative to control; format: functional; conditions: read-out: GI
Method in brief: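 Single-dose screen at 10 μM across the 60-cell-line tumour panel. Percent growth inhibition = 100 minus percent growth activity relative to untreated control.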

Mus musculus [1] = organism: Mus musculus; test: Protective index, ratio of TD50 for mouse to ED50 for pentylenetetrazol-induced seizure in mouse; format: functional
Method in brief: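 Mice. Index is TD50/ED50. TD50 is the dose causing minimal neurological toxicity in 50% of mice in the Chimney test. ED50 is the dose protecting 50% of mice against pentylenetetrazole-induced seizures. Both are estimated from testing at several doses.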

[2] = Toxicity in ip dose mouse assessed as mortality; format: organism-based; conditions: in vivo
Method in brief: (§3)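 In mice, LD50 is the dose causing 50% mortality. ED50 is the dose protecting 50% of mice against pentylenetetrazole-induced seizures. Therapeutic index = LD50/ED50.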

[3] = Therapeutic index, ratio of LD50 for mouse to ED50 for pentylenetetrazol-induced seizure in mouse; format: organism-based; conditions: in vivo, read-out: Ratio LD50/ED50; method in brief: as §3
[4] = Neurotoxicity in ip dosed mouse assessed as impaired motor coordination administered 30 mins prior to test by chimney test; format: toxicity, organism-based; conditions: in vivo
Method in brief: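 Mice, Chimney test. TD50 is the dose that produces minimal neurological toxicity (impaired motor coordination) in 50% of animals, estimated from testing at several doses.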

Mus musculus [5] = test: Anticonvulsant activity in ip dosed mouse assessed as protection against pentylenetetrazol-induced seizure administered 30 min prior to pentylenetetrazol-challenge measured after 60 mins; format: functional
Method in brief: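 Mice received several doses for quantification. ED50 taken as the dose protecting 50% of mice against pentylenetetrazol-induced seizures.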

Mus musculus [6] = test: Anticonvulsant activity in mouse assessed as protection against maximal electroshock-induced seizure at 1 mmol/kg, ip administered 30 min prior to maximal electroshock-challenge measured after 60 mins relative to control; format: functional
Mus musculus [7] = test: Anticonvulsant activity in mouse assessed as protection against picrotoxin-induced seizure at 1 mmol/kg, ip administered 30 min prior to picrotoxin-challenge measured after 60 mins relative to control; format: functional
Mus musculus [8] = test: Anticonvulsant activity in mouse assessed as protection against strychnine-induced seizure at 1 mmol/kg, ip administered 30 min prior to strychnine-challenge measured after 60 mins relative to control; format: functional
Mus musculus [9] = test: Anticonvulsant activity in mouse assessed as protection against pentylenetetrazol-induced seizure at 1 mmol/kg, ip administered 30 min prior to pentylenetetrazol-challenge measured after 60 mins relative to control; format: functional
T47D = test: Growth inhibition of human T47D cells at 10 uM relative to control; format: functional; conditions: read-out: GI; method in brief: as §2
MDA-MB-231 = test: Growth inhibition of human MDA-MB-231 cells at 10 uM relative to control; format: functional; conditions: read-out: GI; method in brief: as §1
MCF7 = test: Growth inhibition of human MCF7 cells at 10 uM relative to control; format: functional; conditions: read-out: GI; method in brief: as §1
PC-3 = test: Growth inhibition of human PC3 cells at 10 uM relative to control; format: functional; conditions: read-out: GI; method in brief: as §1
UO-31 = test: Growth inhibition of human UO31 cells at 10 uM relative to control; format: functional; conditions: read-out: GI; method in brief: as §2
SN12C = test: Growth inhibition of human SN12C cells at 10 uM relative to control; format: functional; conditions: read-out: GI; method in brief: as §2
RXF 393 = test: Growth inhibition of human RXF393 cells at 10 uM relative to control; format: functional; conditions: read-out: GI; method in brief: as §1
CAKI-1 = test: Growth inhibition of human CAKI-1 cells at 10 uM relative to control; format: functional; conditions: read-out: GI; method in brief: as §1
ACHN = test: Growth inhibition of human ACHN cells at 10 uM relative to control; format: functional; conditions: read-out: GI; method in brief: as §1
[10] = Growth inhibition of human 786-O cells at 10 uM relative to control; format: functional; conditions: 786-0, read-out: GI; method in brief: as §1
OVCAR-8 = test: Growth inhibition of human OVCAR8 cells at 10 uM relative to control; format: functional; conditions: read-out: GI; method in brief: as §1
SK-MEL-28 = test: Growth inhibition of human SK-MEL-28 cells at 10 uM relative to control; format: functional; conditions: read-out: GI; method in brief: as §1
U-251 = test: Growth inhibition of human U251 cells at 10 uM relative to control; format: functional; conditions: read-out: GI; method in brief: as §2
SNB-19 = test: Growth inhibition of human SNB19 cells at 10 uM relative to control; format: functional; conditions: read-out: GI; method in brief: as §2
SF-268 = test: Growth inhibition of human SF268 cells at 10 uM relative to control; format: functional; conditions: read-out: GI; method in brief: as §1
KM12 = test: Growth inhibition of human KM12 cells at 10 uM relative to control; format: functional; conditions: read-out: GI; method in brief: as §1
HCT-116 = test: Growth inhibition of human HCT116 cells at 10 uM relative to control; format: functional; conditions: read-out: GI; method in brief: as §1
HCT-15 = test: Growth inhibition of human HCT15 cells at 10 uM relative to control; format: functional; conditions: read-out: GI; method in brief: as §1
NCI-H522 = test: Growth inhibition of human NCI-H522 cells at 10 uM relative to control; format: functional; conditions: read-out: GI; method in brief: as §1
NCI-H23 = test: Growth inhibition of human NCI-H23 cells at 10 uM relative to control; format: functional; conditions: read-out: GI; method in brief: as §1
NCI-H226 = test: Growth inhibition of human NCI-H226 cells at 10 uM relative to control; format: functional; conditions: read-out: GI; method in brief: as §1
SR = test: Growth inhibition of human SR cells at 10 uM relative to control; format: functional; conditions: read-out: GI; method in brief: as §2
MDA-MB-468 = test: Growth inhibition of human MDA-MB-468 cells at 10 uM relative to control; format: functional; conditions: read-out: GI; method in brief: as §1
[11] = Growth inhibition of human Hs 578T cells at 10 uM relative to control; format: functional; conditions: read-out: GI; method in brief: as §1

Cc1ccccc1-n1c(C)nc2cc(N3C(=O)CSC3c3ccc(Cl)cc3)ccc2c1=O (centres undefined)
inhibition of growth at 10 µM (SK-OV-3): 29.2% | inhibition of growth at 10 µM (OVCAR-4): 5% | inhibition of growth at 10 µM (OVCAR-3): 5.2% | inhibition of growth at 10 µM (UACC-62): 18% | inhibition of growth at 10 µM (SK-MEL-5): 4% | inhibition of growth at 10 µM (MDA-MB-435): 7.7% | inhibition of growth at 10 µM (SNB-75): 7.6% | inhibition of growth at 10 µM (SF-539): 5% | inhibition of growth at 10 µM (A549): 12% | inhibition of growth at 10 µM (EKVX): 4% | inhibition of growth at 10 µM (RPMI-8226): 9.2% | inhibition of growth at 10 µM (MOLT-4): 39.1% | inhibition of growth at 10 µM (K562): 8.4% | inhibition of growth at 10 µM (CCRF-CEM): 11.3% | inhibition of growth at 10 µM (HL-60(TB)): 6% | Ratio TD50/ED50 (Mus musculus [1]): 1.5 | LD50 [2]: 1040 µmol/kg | selectivity ratio [3]: 2.53 | TD50 at 0.5 h [4]: 600 µmol/kg | ED50 (Mus musculus [5]): 410 µmol/kg | Activity (Mus musculus [6]): 100% | Activity (Mus musculus [7]): 75% | Activity (Mus musculus [8]): 0% | Activity (Mus musculus [9]): 100% | inhibition of growth at 10 µM (T47D): 4% | inhibition of growth at 10 µM (MDA-MB-231): 23.7% | inhibition of growth at 10 µM (MCF7): 5.2% | inhibition of growth at 10 µM (PC-3): 8% | inhibition of growth at 10 µM (UO-31): 15% | inhibition of growth at 10 µM (SN12C): 5% | inhibition of growth at 10 µM (RXF 393): 3% | inhibition of growth at 10 µM (CAKI-1): 3% | inhibition of growth at 10 µM (ACHN): 3.5%

Cc1ccccc1-n1c(C)nc2cc(N3C(=O)CSC3c3ccccc3)ccc2c1=O (centres undefined)
inhibition of growth at 10 µM [10]: 3% | inhibition of growth at 10 µM (OVCAR-8): 5% | inhibition of growth at 10 µM (OVCAR-4): 3% | inhibition of growth at 10 µM (MDA-MB-435): 9.7% | inhibition of growth at 10 µM (SK-MEL-28): 5% | inhibition of growth at 10 µM (U-251): 13% | inhibition of growth at 10 µM (SNB-19): 9.7% | inhibition of growth at 10 µM (SNB-75): 19.5% | inhibition of growth at 10 µM (SF-268): 14.2% | inhibition of growth at 10 µM (KM12): 15.5% | inhibition of growth at 10 µM (HCT-116): 16% | inhibition of growth at 10 µM (HCT-15): 13.3% | inhibition of growth at 10 µM (NCI-H522): 18% | inhibition of growth at 10 µM (NCI-H23): 4.4% | inhibition of growth at 10 µM (NCI-H226): 14.3% | inhibition of growth at 10 µM (A549): 8.1% | inhibition of growth at 10 µM (EKVX): 12.8% | inhibition of growth at 10 µM (RPMI-8226): 21.4% | inhibition of growth at 10 µM (SR): 35.3% | inhibition of growth at 10 µM (MOLT-4): 46.3% | inhibition of growth at 10 µM (K562): 37.6% | inhibition of growth at 10 µM (CCRF-CEM): 31.1% | inhibition of growth at 10 µM (HL-60(TB)): 32.7% | Ratio TD50/ED50 (Mus musculus [1]): 1.06 | LD50 [2]: 1500 µmol/kg | selectivity ratio [3]: 2.13 | TD50 at 0.5 h [4]: 750 µmol/kg | ED50 (Mus musculus [5]): 700 µmol/kg | Activity (Mus musculus [6]): 100% | Activity (Mus musculus [7]): 50% | Activity (Mus musculus [8]): 0% | Activity (Mus musculus [9]): 100% | inhibition of growth at 10 µM (MDA-MB-468): 25.8% | inhibition of growth at 10 µM (T47D): 25.8% | inhibition of growth at 10 µM [11]: 6% | inhibition of growth at 10 µM (MDA-MB-231): 17.3% | inhibition of growth at 10 µM (MCF7): 21.8% | inhibition of growth at 10 µM (PC-3): 26.9% | inhibition of growth at 10 µM (UO-31): 22% | inhibition of growth at 10 µM (SN12C): 3% | inhibition of growth at 10 µM (CAKI-1): 15.6%
